As usually defined, the inhibition in vivo is the change of the read-out against control, counted positive when it falls.

The source made the active and inactive calls. No cut-off for these calls is given here.

The subject of series [1] is Schistosoma mansoni. The experiment in a line: Antischistosomal activity against Schistosoma mansoni Puerto Rican infected mouse assessed as infected mouse at 140 mg/kg/day, through diet for 14 days. It is filed as functional. The procedure, abridged:
(§1)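 Mice carrying a Puerto Rican strain of S. mansoni received drug mixed into a powdered diet for 14 days, with dose expressed as mg/kg per day. The read-out was the reduction in live schistosomes in the infected mice.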

The nature of series [2]: Toxicity in mouse po dosed through diet for 14 days. The format is organism-based. As to conditions: in vivo. The procedure, abridged:
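Mice infected with a Puerto Rican strain of *Schistosoma mansoni*; drug mixed into a powdered diet and fed orally for 14 days; doses expressed as mg/kg per day.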

The test system of series [3] is Schistosoma mansoni. The experiment in a line: Antischistosomal activity against Schistosoma mansoni Puerto Rican infected mouse assessed as reduction in live schistosomes at 140 mg/kg/day, through diet for 14 days. The format is functional. As to conditions: 336 h. The procedure, abridged: as §1
In series [4] the test system is Schistosoma mansoni. The experiment in a line: Antischistosomal activity against Schistosoma mansoni Puerto Rican infected mouse assessed as reduction in live schistosomes at 265 mg/kg/day, through diet for 14 days. It is filed as functional. Particulars: 336 h. The method in brief: as §1
Series [5] relates to Schistosoma mansoni. In words: Antischistosomal activity against Schistosoma mansoni Puerto Rican infected mouse assessed as infected mouse at 265 mg/kg/day, through diet for 14 days. The format is functional. The method in brief: as §1
Series [6] deals with Schistosoma mansoni. The experiment in a line: Antischistosomal activity against Schistosoma mansoni Puerto Rican infected mouse assessed as infected mouse at 305 mg/kg/day, through diet for 14 days. It is filed as functional. The procedure, abridged: as §1
Series [7] concerns Schistosoma mansoni. The experiment in a line: Antischistosomal activity against Schistosoma mansoni Puerto Rican infected mouse assessed as reduction in live schistosomes at 305 mg/kg/day, through diet for 14 days. The format is functional. As to conditions: 336 h. The procedure, abridged:
as §1

The test system of series [8] is Schistosoma mansoni. In words: Antischistosomal activity against Schistosoma mansoni Puerto Rican infected mouse assessed as reduction in live schistosomes at 100 mg/kg/day, through gavage for 10 days. Particulars: po, 240 h. The format is functional.
Series [9] relates to Schistosoma mansoni. The experiment in a line: Antischistosomal activity against Schistosoma mansoni Puerto Rican infected mouse assessed as infected mouse at 200 mg/kg/day, through gavage for 5 days. It is filed as functional.
In series [10] the test system is Schistosoma mansoni. In words: Antischistosomal activity against Schistosoma mansoni Puerto Rican infected mouse assessed as reduction in live schistosomes at 200 mg/kg/day, through gavage for 5 days. It is filed as functional. Particulars: po, 120 h.
For series [11], the system named is Schistosoma mansoni. The experiment in a line: Antischistosomal activity against Schistosoma mansoni Puerto Rican infected mouse assessed as infected mouse at 269 mg/kg/day, through diet for 14 days. The format is functional. The procedure, abridged:
as §1

In series [12] the test system is Schistosoma mansoni. The experiment in a line: Antischistosomal activity against Schistosoma mansoni Puerto Rican infected mouse assessed as reduction in live schistosomes at 269 mg/kg/day, through diet for 14 days. It is filed as functional. As to conditions: 336 h. The procedure, abridged:
as §1

Series [13] relates to Schistosoma mansoni. In words: Antischistosomal activity against Schistosoma mansoni Puerto Rican infected mouse assessed as infected mouse at 100 mg/kg/day, through gavage for 10 days. The format is functional.
Series [14] deals with Schistosoma mansoni. In words: Antischistosomal activity against Schistosoma mansoni infected rhesus monkey assessed as removal of all worms at 200 mg/kg/day, through gavage for 5 to 10 days. It is filed as functional, organism-based. The method in brief:
(§2)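 S. mansoni-infected rhesus monkeys were dosed daily by gavage. Assessment was by egg output over time (temporary suppression) and by the number of live and dead worms remaining in the treated animal.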

The test system of series [15] is Schistosoma mansoni. In words: Antischistosomal activity against Schistosoma mansoni infected rhesus monkey assessed as temporary egg suppression at 200 mg/kg/day, through gavage for 10 days. The format is functional, organism-based. The method in brief: as §2
The subject of series [16] is Schistosoma mansoni. In words: Antischistosomal activity against Schistosoma mansoni Puerto Rican infected mouse assessed as reduction in live schistosomes at 288 mg/kg/day, through diet for 14 days. The format is functional. Particulars: 336 h. The method in brief:
as §1

For series [17], the system named is Schistosoma mansoni. The experiment in a line: Antischistosomal activity against Schistosoma mansoni Puerto Rican infected mouse assessed as infected mouse at 288 mg/kg/day, through diet for 14 days. The format is functional. The method in brief:
as §1

Series [18] relates to Schistosoma mansoni. The experiment in a line: Antischistosomal activity against Schistosoma mansoni Puerto Rican infected mouse assessed as reduction in live schistosomes at 396 mg/kg/day, through diet for 14 days. The format is functional. As to conditions: 336 h. The method in brief:
as §1

Series [19] deals with Schistosoma mansoni. In words: Antischistosomal activity against Schistosoma mansoni Puerto Rican infected mouse assessed as infected mouse at 396 mg/kg/day, through diet for 14 days. The format is functional. The method in brief: as §1
The test system of series [20] is Schistosoma mansoni. The experiment in a line: Antischistosomal activity against Schistosoma mansoni Puerto Rican infected mouse assessed as reduction in live schistosomes at 332 mg/kg/day, through diet for 14 days. As to conditions: 336 h. It is filed as functional. The method in brief: as §1
The subject of series [21] is Schistosoma mansoni. The experiment in a line: Antischistosomal activity against Schistosoma mansoni Puerto Rican infected mouse assessed as infected mouse at 332 mg/kg/day, through diet for 14 days. The format is functional. The method in brief:
as §1

Series [22] deals with Schistosoma mansoni. The experiment in a line: Antischistosomal activity against Schistosoma mansoni Puerto Rican infected mouse assessed as infected mouse at 78 mg/kg/day, through diet for 14 days. It is filed as functional. The method in brief: as §1
The subject of series [23] is Schistosoma mansoni. In words: Antischistosomal activity against Schistosoma mansoni Puerto Rican infected mouse assessed as reduction in live schistosomes at 78 mg/kg/day, through diet for 14 days. It is filed as functional. Particulars: 336 h. The procedure, abridged:
as §1

In series [24] the test system is Schistosoma mansoni. In words: Antischistosomal activity against Schistosoma mansoni Puerto Rican infected mouse assessed as reduction in live schistosomes at 297 mg/kg/day, through diet for 14 days. The format is functional. Particulars: 336 h. The procedure, abridged: as §1
In series [25] the test system is Schistosoma mansoni. The experiment in a line: Antischistosomal activity against Schistosoma mansoni Puerto Rican infected mouse assessed as infected mouse at 297 mg/kg/day, through diet for 14 days. The format is functional. The procedure, abridged: as §1
Series [26] concerns Schistosoma mansoni. The experiment in a line: Antischistosomal activity against Schistosoma mansoni Puerto Rican infected mouse assessed as infected mouse at 298 mg/kg/day, through diet for 14 days. It is filed as functional. The method in brief: as §1
Series [27] deals with Schistosoma mansoni. In words: Antischistosomal activity against Schistosoma mansoni Puerto Rican infected mouse assessed as reduction in live schistosomes at 298 mg/kg/day, through diet for 14 days. It is filed as functional. As to conditions: 336 h. The procedure, abridged: as §1

In the case of `CCN(CC)CCNc1ccc(C)c2sc3ccccc3c(=O)c12.Cl` [LUCANTHONE HYDROCHLORIDE], the Activity with Schistosoma mansoni [1] came out at 90%. The same compound registered an MTD at 336 h in series [2] of 140 mg/kg. Besides, the inhibition in vivo at 140 mg/kg/day with Schistosoma mansoni [3] came out at 71%.
As to `CN1C(=O)NC(c2cc(Cl)c(Cl)cc2Cl)C1=O` (stereo not drawn), the inhibition in vivo at 265 mg/kg/day with Schistosoma mansoni [4] was determined as 83%. The Activity in the series with Schistosoma mansoni [5] is on record as 33%.
In the case of `O=C1NC(=O)C(c2c(Cl)ccc(Cl)c2Cl)N1` (stereo not drawn), the Activity in the series with Schistosoma mansoni [6] is 100%. For the same compound, the inhibition in vivo at 305 mg/kg/day in the series with Schistosoma mansoni [7] was determined as 0%.
Regarding `O=C1[N-]C(=O)C(c2cc(Cl)c(Cl)cc2Cl)N1.[Na+]` (stereo not drawn), the inhibition in vivo at 100 mg/kg/day in the series on Schistosoma mansoni [8] was found to be 76%. Moreover, the Activity in the series on Schistosoma mansoni [9], in the series with Schistosoma mansoni [11] and in the series on Schistosoma mansoni [13] was 100% throughout. In addition, the inhibition in vivo at 200 mg/kg/day in the series on Schistosoma mansoni [10] stood at 86%. For the same compound, the inhibition in vivo at 269 mg/kg/day in the series on Schistosoma mansoni [12] is 65%.
As to `O=C1NC(=O)C(c2cc(Cl)c(Cl)cc2Cl)N1` (stereo not drawn), in the series with Schistosoma mansoni [14], the inhibition entry was “Active”. Further, in the series with Schistosoma mansoni [15], the inhibition result is “Dose-dependent effect”.
For `C[N+](C)(C)CCCN1C(=O)NC(c2cc(Cl)c(Cl)cc2Cl)C1=O.[I-]` (stereo not drawn), the inhibition in vivo at 288 mg/kg/day with Schistosoma mansoni [16] was 13%. The Activity in the series on Schistosoma mansoni [17] worked out at 100%.
With `CN1C(=O)NC(=O)C1c1cc(Cl)c(Cl)cc1Cl` (stereo not drawn), the inhibition in vivo at 396 mg/kg/day in the series with Schistosoma mansoni [18] was determined as 71%. In addition, the Activity in the series on Schistosoma mansoni [19] was 83%.
Consider `Cc1c(Cl)ccc(C2(C)NC(=O)NC2=O)c1Cl` (stereo not drawn), for which the inhibition in vivo at 332 mg/kg/day in the series on Schistosoma mansoni [20] was determined as 26%. Besides, the Activity in the series with Schistosoma mansoni [21] is recorded as 100%.
Consider `CN(C)CCCN1C(=O)NC(c2cc(Cl)c(Cl)cc2Cl)C1=O` (stereo not drawn), for which the Activity with Schistosoma mansoni [22] amounted to 100%. Further, the inhibition in vivo at 78 mg/kg/day in the series with Schistosoma mansoni [23] came to 0%. The MTD at 336 h in series [2] is 78 mg/kg.
`CC1(c2cc(Cl)c(Cl)cc2Cl)NC(=O)NC1=O` (stereo not drawn): the inhibition in vivo at 297 mg/kg/day in the series with Schistosoma mansoni [24] was 90%. Also, in the series with Schistosoma mansoni [25], the Activity was determined as 66%.
For `CC1(c2cccc([N+](=O)[O-])c2)NC(=O)NC1=O` (stereo not drawn), the Activity in the series on Schistosoma mansoni [26] is 100%. Moreover, the inhibition in vivo at 298 mg/kg/day in the series with Schistosoma mansoni [27] was determined as 0%.

The record behind these values is ChEMBL document CHEMBL3244429, “Antischistosomal effects of 5-(2,4,5-trichlorophenyl)hydantoin and related compounds” (J Med Chem, 1977).
